According to ChEMBL document CHEMBL3808325, “Discovery and Optimization of Macrocyclic Quinoxaline-pyrrolo-dihydropiperidinones as Potent Pim-1/2 Kinase Inhibitors” (ACS Med Chem Lett, 2016):
Values after ≈ are worked out from the molar mass of the structure shown.

What was measured:
[1] = test system: Mus musculus; assay: In vivo inhibition of Pim1/2-mediated BAD protein phosphorylation at Ser-112 in human KMS-12-BM cells xenografted in SCID-beige mouse assessed as pBAD level at 100 mg/kg, po administered as single dose measured after 6 hrs by meso scale discovery assay; type: functional; design: scale not given: the % may be the effect or the level left
Method in brief: (§1)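 KMS-12-BM xenograft mice given a single oral dose of 25, 50 or 100 mg/kg. Tumor Ser-112 pBAD measured at time points through 16 h postdose. EC50 obtained by fitting all individual total plasma concentration–pBAD response data. Unbound value derived from mouse plasma fraction unbound.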

[2] = Equilibrium solubility of compound in PBS by HPLC analysis; type: physicochemical
[3] = test system: Plasma; assay: Free plasma concentration in SCID-beige mouse at 5 uM by LC/MS analysis; type: ADME, cell-free
[4] = molecular target: Homeodomain-interacting protein kinase 3 (Homo sapiens) (UniProt Q9H422); assay: Inhibition of human HIPK3 assessed as remaining enzyme activity at 1 uM by KINOMEscan assay
Homeodomain-interacting protein kinase 3 (Homo sapiens), sequence (Q9H422 whole entry, looked up): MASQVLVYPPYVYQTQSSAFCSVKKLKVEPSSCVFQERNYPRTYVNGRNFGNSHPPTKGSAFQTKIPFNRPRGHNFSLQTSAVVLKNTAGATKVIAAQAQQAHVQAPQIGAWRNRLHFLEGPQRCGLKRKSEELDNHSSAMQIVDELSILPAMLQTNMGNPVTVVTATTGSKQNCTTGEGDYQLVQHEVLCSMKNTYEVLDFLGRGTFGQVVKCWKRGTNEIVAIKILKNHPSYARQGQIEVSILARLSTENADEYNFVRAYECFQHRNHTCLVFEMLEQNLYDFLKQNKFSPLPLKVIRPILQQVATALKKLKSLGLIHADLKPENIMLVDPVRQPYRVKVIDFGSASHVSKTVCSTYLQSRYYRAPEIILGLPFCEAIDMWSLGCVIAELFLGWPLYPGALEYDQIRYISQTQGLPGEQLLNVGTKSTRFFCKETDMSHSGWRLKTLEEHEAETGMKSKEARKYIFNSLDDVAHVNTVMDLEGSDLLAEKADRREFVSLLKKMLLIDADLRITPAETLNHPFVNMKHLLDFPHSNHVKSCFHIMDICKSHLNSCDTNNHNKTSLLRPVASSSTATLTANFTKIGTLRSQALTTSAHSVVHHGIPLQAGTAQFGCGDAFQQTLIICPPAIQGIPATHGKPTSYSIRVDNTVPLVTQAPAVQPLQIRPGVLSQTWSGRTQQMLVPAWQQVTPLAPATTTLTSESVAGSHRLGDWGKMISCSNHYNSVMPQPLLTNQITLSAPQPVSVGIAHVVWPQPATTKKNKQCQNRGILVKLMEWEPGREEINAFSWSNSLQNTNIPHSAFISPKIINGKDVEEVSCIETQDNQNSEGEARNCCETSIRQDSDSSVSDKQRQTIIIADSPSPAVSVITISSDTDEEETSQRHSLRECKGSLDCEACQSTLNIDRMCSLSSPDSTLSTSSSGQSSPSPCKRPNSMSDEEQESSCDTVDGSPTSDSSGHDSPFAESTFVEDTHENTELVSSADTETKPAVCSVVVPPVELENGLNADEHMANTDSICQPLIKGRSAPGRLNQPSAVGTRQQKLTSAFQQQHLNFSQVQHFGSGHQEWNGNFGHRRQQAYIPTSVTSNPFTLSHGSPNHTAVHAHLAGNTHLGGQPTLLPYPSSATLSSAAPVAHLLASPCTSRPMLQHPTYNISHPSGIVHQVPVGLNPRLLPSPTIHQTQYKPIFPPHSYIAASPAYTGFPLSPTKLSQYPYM
Method in brief: (§2)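 scanMAX KINOMEscan panel of 392 nonmutant kinases, compound tested at 1 μM. Result expressed as percent of control (POC). S(10) and S(1) scores are the fraction of kinases with POC below 10% and below 1%.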

[5] = molecular target: Casein kinase I isoform alpha-like (Homo sapiens) (UniProt Q8N752); assay: Inhibition of full-length human CSNK1A1L expressed in bacterial system assessed as remaining enzyme activity at 1 uM by KINOMEscan assay; method in brief: as §2
Casein kinase I isoform alpha-like (Homo sapiens), sequence (Q8N752 whole entry, canonical isoform): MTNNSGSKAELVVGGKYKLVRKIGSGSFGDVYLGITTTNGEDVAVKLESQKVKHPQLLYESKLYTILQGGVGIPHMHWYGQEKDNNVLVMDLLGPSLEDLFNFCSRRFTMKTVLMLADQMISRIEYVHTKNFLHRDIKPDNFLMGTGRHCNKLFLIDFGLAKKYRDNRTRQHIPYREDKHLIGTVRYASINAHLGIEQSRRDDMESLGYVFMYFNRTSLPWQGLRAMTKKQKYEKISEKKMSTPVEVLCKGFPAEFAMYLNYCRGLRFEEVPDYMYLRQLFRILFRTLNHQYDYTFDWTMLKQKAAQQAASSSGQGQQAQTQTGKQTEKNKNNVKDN

[6] = molecular target: T1, Serine/threonine-protein kinase pim-2 (Homo sapiens, UniProt Q9P1W9); assay: Inhibition of human full-length Pim2 expressed in Escherichia coli assessed as phosphorylation of biotinylated BAD peptide at Ser 112 preincubated for 30 mins followed by substrate addition measured after 1 hr by HTRF assay
Method in brief: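 Cell-free kinase assay using recombinant Pim-1 or Pim-2. Read-out is phosphorylation of a short BAD peptide sequence spanning Ser-112.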
Target sequence in this assay (Q9P1W9 whole entry): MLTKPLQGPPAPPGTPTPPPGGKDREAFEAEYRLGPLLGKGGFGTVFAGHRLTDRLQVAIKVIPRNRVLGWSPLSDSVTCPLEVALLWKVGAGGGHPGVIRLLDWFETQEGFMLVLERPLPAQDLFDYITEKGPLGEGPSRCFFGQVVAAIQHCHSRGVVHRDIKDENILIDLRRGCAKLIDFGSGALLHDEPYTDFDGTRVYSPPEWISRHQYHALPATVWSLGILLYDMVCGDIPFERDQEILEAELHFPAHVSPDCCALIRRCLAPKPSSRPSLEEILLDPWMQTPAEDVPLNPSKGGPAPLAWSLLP

[7] = test system: Mus musculus; assay: In vivo inhibition of Pim1/2-mediated BAD protein phosphorylation at Ser-112 in human KMS-12-BM cells xenografted in SCID-beige mouse assessed as pBAD level at 25 mg/kg, po administered as single dose measured after 16 hrs by meso scale discovery assay; type: functional; design: scale not given: the % may be the effect or the level left; method in brief: as §1
[8] = molecular target: Mitogen-activated protein kinase kinase kinase 19 (Homo sapiens) (UniProt Q56UN5); assay: Inhibition of human YSK4 assessed as remaining enzyme activity at 1 uM by KINOMEscan assay; method in brief: as §2
[9] = test system: Rattus norvegicus; assay: Clearance in Sprague-Dawley rat at 2 mg/kg, iv relative to hepatic blood flow; type: ADME, organism-based, Liver; conditions: in vivo
Method in brief: (§3)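 Pharmacokinetics in male Sprague–Dawley rats. Clearance also expressed as a percentage of liver blood flow. Oral bioavailability determined.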

[10] = Clearance in Sprague-Dawley rat at 2 mg/kg, iv; type: ADME, organism-based; conditions: in vivo; method in brief: as §3
[11] = Volume of distribution at steady state in Sprague-Dawley rat at 2 mg/kg, iv; type: ADME, organism-based; conditions: in vivo, read-out: Vdss; method in brief: as §3
[12] = molecular target: Dual specificity protein kinase CLK2 (Homo sapiens) (UniProt P49760); assay: Inhibition of human CLK2 assessed as remaining enzyme activity at 1 uM by KINOMEscan assay; method in brief: as §2
Dual specificity protein kinase CLK2 (Homo sapiens), sequence (P49760 whole entry, looked up): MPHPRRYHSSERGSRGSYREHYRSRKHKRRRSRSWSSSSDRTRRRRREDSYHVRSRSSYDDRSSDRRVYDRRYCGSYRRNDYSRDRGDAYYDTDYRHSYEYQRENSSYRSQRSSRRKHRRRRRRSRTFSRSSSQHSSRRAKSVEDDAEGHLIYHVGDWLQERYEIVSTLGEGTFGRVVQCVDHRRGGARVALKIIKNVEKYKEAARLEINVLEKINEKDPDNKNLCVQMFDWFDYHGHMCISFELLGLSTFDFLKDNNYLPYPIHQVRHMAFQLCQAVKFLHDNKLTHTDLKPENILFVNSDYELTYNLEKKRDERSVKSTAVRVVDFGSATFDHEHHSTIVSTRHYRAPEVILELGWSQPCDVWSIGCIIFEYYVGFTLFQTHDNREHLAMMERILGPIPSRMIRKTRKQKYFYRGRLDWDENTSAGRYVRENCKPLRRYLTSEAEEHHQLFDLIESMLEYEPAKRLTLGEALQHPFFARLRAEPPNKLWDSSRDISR

[13] = molecular target: Homeodomain-interacting protein kinase 2 (Homo sapiens) (UniProt Q9H2X6); assay: Inhibition of human HIPK2 assessed as remaining enzyme activity at 1 uM by KINOMEscan assay; method in brief: as §2
Homeodomain-interacting protein kinase 2 (Homo sapiens), sequence (Q9H2X6 whole entry, looked up): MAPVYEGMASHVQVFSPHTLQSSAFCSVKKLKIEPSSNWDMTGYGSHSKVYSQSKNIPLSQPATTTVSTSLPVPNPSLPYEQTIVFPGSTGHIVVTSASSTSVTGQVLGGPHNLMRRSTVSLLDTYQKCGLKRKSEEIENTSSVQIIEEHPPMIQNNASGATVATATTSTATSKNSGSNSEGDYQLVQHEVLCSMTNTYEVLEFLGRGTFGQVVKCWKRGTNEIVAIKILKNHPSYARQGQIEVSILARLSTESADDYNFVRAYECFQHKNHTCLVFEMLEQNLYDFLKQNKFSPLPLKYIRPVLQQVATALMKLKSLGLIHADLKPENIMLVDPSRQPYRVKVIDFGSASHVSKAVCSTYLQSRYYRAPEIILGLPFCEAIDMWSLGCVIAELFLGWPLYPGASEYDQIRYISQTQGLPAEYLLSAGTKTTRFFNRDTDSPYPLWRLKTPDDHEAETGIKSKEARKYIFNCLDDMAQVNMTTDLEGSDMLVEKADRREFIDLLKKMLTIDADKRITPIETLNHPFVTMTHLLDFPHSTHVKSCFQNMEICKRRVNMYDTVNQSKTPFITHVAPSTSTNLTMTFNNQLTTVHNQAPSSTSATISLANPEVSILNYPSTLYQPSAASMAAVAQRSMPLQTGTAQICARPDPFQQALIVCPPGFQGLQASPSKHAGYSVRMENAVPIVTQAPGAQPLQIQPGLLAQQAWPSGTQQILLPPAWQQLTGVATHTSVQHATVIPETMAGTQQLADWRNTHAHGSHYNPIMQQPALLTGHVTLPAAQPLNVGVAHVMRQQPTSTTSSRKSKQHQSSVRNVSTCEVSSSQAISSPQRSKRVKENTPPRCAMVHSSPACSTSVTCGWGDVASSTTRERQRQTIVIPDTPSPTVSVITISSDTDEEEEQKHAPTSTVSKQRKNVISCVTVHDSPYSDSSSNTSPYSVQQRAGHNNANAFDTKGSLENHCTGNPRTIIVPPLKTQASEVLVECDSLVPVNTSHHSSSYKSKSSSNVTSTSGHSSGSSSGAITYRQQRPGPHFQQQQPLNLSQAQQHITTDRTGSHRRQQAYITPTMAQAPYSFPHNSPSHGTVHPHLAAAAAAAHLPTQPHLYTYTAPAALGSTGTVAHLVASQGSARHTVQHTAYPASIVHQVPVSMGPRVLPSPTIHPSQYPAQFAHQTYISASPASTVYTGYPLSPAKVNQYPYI

[14] = test system: Mus musculus; assay: Toxicity in human KMS-12-BM cells xenografted SCID-beige mouse assessed as drug tolerability at 10 to 100 mg/kg, po qd; type: organism-based; conditions: in vivo
Method in brief: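 Tolerability followed in KMS-12-BM xenograft mice given oral doses once daily at 10, 25, 50 or 100 mg/kg over a 16-day efficacy study. Body weight monitored throughout.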

[15] = test system: Mus musculus; assay: In vivo inhibition of Pim1/2-mediated BAD protein phosphorylation at Ser-112 in human KMS-12-BM cells xenografted in SCID-beige mouse measured after 6 to 16 hrs by meso scale discovery assay; type: functional, organism-based; method in brief: as §1
[16] = molecular target: Casein kinase II subunit alpha (Homo sapiens) (UniProt P68400); assay: Inhibition of full-length human CSNK2A2 expressed in mammalian system assessed as remaining enzyme activity at 1 uM by KINOMEscan assay; method in brief: as §2
Casein kinase II subunit alpha (Homo sapiens), sequence (P68400 whole entry, looked up): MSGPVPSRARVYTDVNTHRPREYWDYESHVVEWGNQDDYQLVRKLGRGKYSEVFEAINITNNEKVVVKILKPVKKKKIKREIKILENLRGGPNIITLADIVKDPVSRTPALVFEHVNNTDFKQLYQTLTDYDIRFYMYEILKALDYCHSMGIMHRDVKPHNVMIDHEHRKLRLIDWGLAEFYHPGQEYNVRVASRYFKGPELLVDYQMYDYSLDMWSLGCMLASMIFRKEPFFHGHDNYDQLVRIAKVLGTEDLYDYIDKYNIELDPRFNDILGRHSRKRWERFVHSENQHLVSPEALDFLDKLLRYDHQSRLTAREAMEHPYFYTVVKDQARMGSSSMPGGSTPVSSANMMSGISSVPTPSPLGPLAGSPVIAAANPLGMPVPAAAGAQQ

[17] = test system: Mus musculus; assay: In vivo inhibition of Pim1/2-mediated BAD protein phosphorylation at Ser-112 in human KMS-12-BM cells xenografted in SCID-beige mouse assessed as pBAD level at 100 mg/kg, po administered as single dose measured after 16 hrs by meso scale discovery assay; type: functional; design: scale not given: the % may be the effect or the level left; method in brief: as §1
[18] = molecular target: Casein kinase I isoform epsilon (Homo sapiens) (UniProt P49674); assay: Inhibition of full-length human CSNK1E expressed in bacterial system assessed as remaining enzyme activity at 1 uM by KINOMEscan assay; method in brief: as §2
Casein kinase I isoform epsilon (Homo sapiens), sequence (P49674 whole entry, looked up, canonical isoform): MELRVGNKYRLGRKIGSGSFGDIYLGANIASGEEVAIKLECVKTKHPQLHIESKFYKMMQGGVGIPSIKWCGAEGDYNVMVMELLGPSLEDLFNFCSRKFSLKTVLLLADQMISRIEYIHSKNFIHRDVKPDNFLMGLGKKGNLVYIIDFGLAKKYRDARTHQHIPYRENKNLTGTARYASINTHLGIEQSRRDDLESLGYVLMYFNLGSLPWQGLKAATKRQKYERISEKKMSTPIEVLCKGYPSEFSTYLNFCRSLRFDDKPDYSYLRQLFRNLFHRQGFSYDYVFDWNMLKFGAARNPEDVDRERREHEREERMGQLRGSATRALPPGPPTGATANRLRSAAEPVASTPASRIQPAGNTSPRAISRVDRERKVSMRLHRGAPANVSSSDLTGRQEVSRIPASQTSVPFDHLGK

[19] = molecular target: Casein kinase I isoform gamma-2 (Homo sapiens) (UniProt P78368); assay: Inhibition of full-length human CSNK1G2 expressed in bacterial system assessed as remaining enzyme activity at 1 uM by KINOMEscan assay; method in brief: as §2
[20] = Protein binding in rat assessed as as fraction unbound at 5 uM by rapid equilibrium dialysis method; type: ADME; conditions: plasma
[21] = molecular target: Serine/threonine-protein kinase pim-1 (Homo sapiens, UniProt P11309); assay: Inhibition of human full-length Pim1 expressed in Escherichia coli assessed as phosphorylation of biotinylated BAD peptide at Ser-112 preincubated for 30 mins followed by substrate addition measured after 1 hr by HTRF assay
Serine/threonine-protein kinase pim-1, sequence (P11309 whole entry): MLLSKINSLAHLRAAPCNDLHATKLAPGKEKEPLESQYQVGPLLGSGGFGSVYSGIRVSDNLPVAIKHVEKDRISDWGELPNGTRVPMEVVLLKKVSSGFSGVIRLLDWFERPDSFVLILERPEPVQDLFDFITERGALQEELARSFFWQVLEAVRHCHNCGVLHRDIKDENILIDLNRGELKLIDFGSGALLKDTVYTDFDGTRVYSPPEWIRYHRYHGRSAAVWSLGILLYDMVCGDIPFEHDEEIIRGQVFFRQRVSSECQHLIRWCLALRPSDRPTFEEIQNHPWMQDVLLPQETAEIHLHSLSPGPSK

[22] = molecular target: Dual specificity tyrosine-phosphorylation-regulated kinase 1B (Homo sapiens) (UniProt Q9Y463); assay: Inhibition of human DYRK1B assessed as remaining enzyme activity at 1 uM by KINOMEscan assay; method in brief: as §2
[23] = test system: Mus musculus; assay: In vivo inhibition of Pim1/2-mediated BAD protein phosphorylation at Ser-112 in human KMS-12-BM cells xenografted in SCID-beige mouse assessed as pBAD level at 50 mg/kg, po administered as single dose measured after 6 hrs by meso scale discovery assay; type: functional; design: scale not given: the % may be the effect or the level left; method in brief: as §1
[24] = molecular target: T1, Serine/threonine-protein kinase pim-2; assay: Inhibition of human PIM2 assessed as remaining enzyme activity at 1 uM by KINOMEscan assay
Method in brief: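 Profiled at 1 μM compound across a scanMAX KINOMEscan panel of 392 nonmutant kinases. Activity is reported as percent-of-control (POC). Panel-wide S(10) and S(1) selectivity scores are the fraction of kinases with POC below 10% and below 1%.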
Target sequence in this assay (Q9P1W9 whole entry, looked up): as the sequence (Q9P1W9 whole entry) above

[25] = molecular target: Serine/threonine-protein kinase PIM (Homo sapiens, UniProt P11309+Q9P1W9+Q86V86); assay: Inhibition of Pim1/2 in human KMS-12-BM cells assessed as phosphorylation of full-length BAD protein at Ser-112 incubated for 110 mins by flow cytometric analysis in presence of 20% FBS; type: cell-based
Method in brief: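 Cell assay in KMS-12-BM, a multiple myeloma line with relatively high endogenous Pim-1/2. Pim-dependent phosphorylation of full-length endogenous BAD at Ser-112 measured.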

[26] = Apparent permeability in pig LLC-PK1 cells at 5 uM; type: ADME, cell-based, Sus scrofa
[27] = test system: Mus musculus; assay: In vivo inhibition of Pim1/2-mediated BAD protein phosphorylation at Ser-112 in human KMS-12-BM cells xenografted in SCID-beige mouse assessed as pBAD level at 25 mg/kg, po administered as single dose measured after 6 hrs by meso scale discovery assay; type: functional; design: scale not given: the % may be the effect or the level left; method in brief: as §1

For `Cc1nc2cccc3c2nc1N[C@H](C)/C=C\C[C@H]1CNC(=O)c2cc-3[nH]c21`, the Activity [1] was 66%, the solubility thermodynamic [2] was 40 µM (≈ 14.4 µg/mL) and the “Cp(f)” value [3] was 30 nM. For the same compound, the Activity [4] was less than 10%, the Activity [5] was less than 10% and the IC50 [6] was 0.5 nM. For the same compound, the Activity [7] was 0%, the Activity [8] was less than 10% and the CL [9] was 14%. The clearance [10] was 7.83 mL/min/kg, the Vd [11] was 1.5 L/kg and the Activity [12] was less than 10%. For the same compound, the Activity [13] was less than 10%, the Activity [14] was “Non-toxic” and the Activity [15] was “Dose-dependent effect”. For the same compound, the EC50 [15] was 3600 nM, the Activity [16] was less than 10% and the Activity [17] was 53%. For the same compound, the Activity [18] was less than 10%, the Activity [19] was less than 10% and the fraction unbound at 5 µM [20] was 0.007. The IC50 [21] was 0.3 nM, the Activity [22] was less than 10% and the Activity [23] was 60%. It also gave an Activity [24] of less than 10%, an IC50 [25] of 25 nM and a Papp at 5 µM [26] of 29 ×10⁻⁶ cm/s. For the same compound, the Activity [27] was 35%.
